This note sets out measurements from publication PMC9072645 (RSC Advances, 2019).

The structures appear in SMILES notation.

What all share (format): biochemical
For test [1], the target named is hrDPP IV (Homo sapiens, UniProt P27487). The test can be described thus: Inhibition of hrDPP IV. The method, boiled down: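 Recombinant human DPP IV, 0.01 μg per well, in 25 mM Tris, 1 mg mL−1 BSA, pH 8.0. Enzyme preincubated 30 min at 37 °C with test compound […]. Residual activity was read with 50 μM H-Gly-Pro-AMC as fluorescence increase over 60 min at 37 °C, 360/460 nm. Triplicate wells, repeated twice. IC50 determined graphically.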
hrDPP IV, sequence (P27487 whole entry): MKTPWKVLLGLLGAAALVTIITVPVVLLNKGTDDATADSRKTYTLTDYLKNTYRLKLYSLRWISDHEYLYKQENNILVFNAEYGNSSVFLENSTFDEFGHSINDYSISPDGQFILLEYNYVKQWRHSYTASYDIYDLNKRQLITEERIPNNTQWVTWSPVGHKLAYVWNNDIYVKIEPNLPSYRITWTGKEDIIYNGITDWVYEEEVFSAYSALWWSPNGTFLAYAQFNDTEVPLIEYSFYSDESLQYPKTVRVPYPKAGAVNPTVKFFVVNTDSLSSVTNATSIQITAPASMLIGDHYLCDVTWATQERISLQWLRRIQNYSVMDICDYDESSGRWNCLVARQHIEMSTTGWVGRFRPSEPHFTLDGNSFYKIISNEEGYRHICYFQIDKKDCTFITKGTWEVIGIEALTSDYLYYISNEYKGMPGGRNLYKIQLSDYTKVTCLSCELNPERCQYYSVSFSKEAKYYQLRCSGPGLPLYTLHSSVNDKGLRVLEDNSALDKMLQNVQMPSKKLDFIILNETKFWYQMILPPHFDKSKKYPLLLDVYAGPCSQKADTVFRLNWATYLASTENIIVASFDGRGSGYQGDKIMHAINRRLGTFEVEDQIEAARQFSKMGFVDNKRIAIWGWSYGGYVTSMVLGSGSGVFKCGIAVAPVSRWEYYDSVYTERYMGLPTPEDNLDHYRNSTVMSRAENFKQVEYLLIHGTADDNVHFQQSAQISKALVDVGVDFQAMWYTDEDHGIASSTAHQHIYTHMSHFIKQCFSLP

Test [2] addresses T1, hrPREP (Homo sapiens, UniProt P48147).
T1 sequence (P48147 1-710): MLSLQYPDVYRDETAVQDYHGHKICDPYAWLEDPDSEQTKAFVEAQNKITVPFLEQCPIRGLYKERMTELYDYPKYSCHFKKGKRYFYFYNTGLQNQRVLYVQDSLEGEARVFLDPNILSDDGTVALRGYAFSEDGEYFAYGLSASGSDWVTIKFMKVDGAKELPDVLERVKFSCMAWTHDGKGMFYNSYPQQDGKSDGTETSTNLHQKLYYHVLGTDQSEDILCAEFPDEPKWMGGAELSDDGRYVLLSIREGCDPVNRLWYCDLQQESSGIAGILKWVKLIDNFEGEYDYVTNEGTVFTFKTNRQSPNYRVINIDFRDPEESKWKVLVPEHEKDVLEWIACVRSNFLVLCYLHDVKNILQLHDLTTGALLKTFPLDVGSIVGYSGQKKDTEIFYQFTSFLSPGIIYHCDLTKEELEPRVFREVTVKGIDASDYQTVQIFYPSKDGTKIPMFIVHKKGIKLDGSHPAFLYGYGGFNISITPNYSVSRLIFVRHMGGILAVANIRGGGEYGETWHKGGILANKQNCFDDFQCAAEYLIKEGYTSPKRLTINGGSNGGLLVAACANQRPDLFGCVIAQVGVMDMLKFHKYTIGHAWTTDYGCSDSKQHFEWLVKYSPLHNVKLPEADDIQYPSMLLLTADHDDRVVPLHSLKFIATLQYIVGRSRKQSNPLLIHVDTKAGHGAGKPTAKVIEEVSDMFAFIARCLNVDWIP
The test can be described thus: Inhibition of hrPREP.

The target in test [3] is T2, human recombinant (hr) FAP (Homo sapiens, UniProt Q12884).
T2 sequence (Q12884 1-760): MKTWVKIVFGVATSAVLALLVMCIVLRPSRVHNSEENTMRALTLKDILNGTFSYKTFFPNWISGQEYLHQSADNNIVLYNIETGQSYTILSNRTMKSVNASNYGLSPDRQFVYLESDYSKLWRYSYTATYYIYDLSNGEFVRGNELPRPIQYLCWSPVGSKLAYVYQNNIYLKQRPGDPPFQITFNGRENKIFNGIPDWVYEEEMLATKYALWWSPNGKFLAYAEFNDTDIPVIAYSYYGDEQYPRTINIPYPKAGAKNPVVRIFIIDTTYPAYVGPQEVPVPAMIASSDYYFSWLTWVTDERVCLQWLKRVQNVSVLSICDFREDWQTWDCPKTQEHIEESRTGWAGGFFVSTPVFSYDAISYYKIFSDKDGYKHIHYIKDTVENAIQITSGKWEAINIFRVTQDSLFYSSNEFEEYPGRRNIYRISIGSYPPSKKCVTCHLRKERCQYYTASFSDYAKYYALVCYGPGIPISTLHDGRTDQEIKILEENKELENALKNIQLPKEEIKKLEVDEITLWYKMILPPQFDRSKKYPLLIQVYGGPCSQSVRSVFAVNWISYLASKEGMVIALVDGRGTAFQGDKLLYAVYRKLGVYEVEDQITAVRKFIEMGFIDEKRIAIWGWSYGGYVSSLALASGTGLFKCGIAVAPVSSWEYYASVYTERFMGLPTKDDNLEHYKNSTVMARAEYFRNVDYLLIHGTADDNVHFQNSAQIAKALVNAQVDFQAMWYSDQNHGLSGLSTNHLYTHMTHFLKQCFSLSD
The test can be described thus: Inhibition of hrFAP. The method, boiled down:
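Recombinant human FAP, 0.01 μg per well, in 50 mM Tris, 1 M NaCl, 1 mg mL−1 BSA, pH 7.5. Preincubated 30 min at 37 °C with test compound at 5, 10, 20, 50 and 100 nM. Then 50 μM Z-Gly-Pro-AMC was added and the fluorescence increase followed for 60 min at 37 °C (λex/λem 360/460 nm). Triplicate wells, experiment repeated twice. IC50 determined graphically; Ki calculated.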

Turning to `N#C[C@@H]1CCCN1C(=O)CNC(=O)c1ccnc2ccc(Br)cc12` [compound 5, (S)-6-bromo-N-(2-(2-cyanopyrrolidin-1-yl)-2-oxoethyl)quinoline-4-carboxamide], the IC50 in test [1] was over 100 µM; in test [2] it was over 100 µM; in test [3], 0.03 ± 0.005 µM. In test [1] (FAP with respect to DPP IV), the “selectivity index SI FAP/DPP IV” value is reported as “higher than 3300”. The “selectivity index SI FAP/PREP” value in test [2] (FAP with respect to PREP) is reported as “higher than 3300”. Moreover, the Ki in test [3] is 0.012 ± 0.0018 µM.
